The subject of data set [1] is Mus musculus. Briefly: Acute toxicity against mice after ip administration. The conditions noted are these: in vivo. The class given is organism-based.
Data set [2] deals with GABA-A receptor; anion channel. Briefly: Tested for inhibition of specific binding of [3H]-EBOB to GABA-Gated Chloride channels of Gamma-aminobutyric acid A receptor in rat brain cortex (Potency expressed as IC50). It counts as tissue-based. The method, boiled down: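 Washed cortical membranes from SD rats (7 weeks), prepared in 50 mM Tris-HCl pH 7.4 and stored at -80 °C, equivalent to 5 mg tissue, incubated with 3 nM [3H]EBOB and test agent at 25 °C for 1 h. Bound ligand collected by filtration on polyethylenimine-treated GF/B filters and counted by scintillation. IC50 from dose-response curves run in duplicate.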

Regarding `CCCCCC(O)/C=C/C=C/C#CC#CCCCO` (stereo not given), the LD50 in data set [1] was 7.7 mg kg-1 i.p.

In the case of `CCCCCCC[C@H](O)/C=C/C#CC#CCCCO`, the LD50 in data set [1] was > 105 mg kg-1 i.p. For the same compound, the IC50 (usually the concentration needed to halve the response being measured) in data set [2] is 7.87 µM.

Turning to `CCCCCCC/C=C\CC#CC#CCCCO`, the LD50 in data set [1] is given as > 24.6 mg kg-1 i.p. The IC50 in data set [2] was > 10 µM.

Consider `CCCCCC/C=C/C=C/C#CC#CCCCO`, for which, in data set [1], the LD50 is reported as > 37.8 mg kg-1 i.p. Further, the IC50 in data set [2] is > 10 µM.

`CCCC(=O)CC/C=C/C=C/C#CC#CCCCO` came in with an LD50 in data set [1] of 1.1 mg kg-1 i.p. This compound returned a half-maximal inhibitory concentration (IC50) in data set [2] of 3.64 µM.

On to `CCC[C@@H](O)/C=C/C=C/C=C/C#CC#CCCCOC`, for which, in data set [1], the LD50 worked out at 10.6 mg kg-1 i.p. The IC50 in data set [2] is 6.79 µM.

In the case of `CCC[C@@H](O)/C=C/C=C/C=C/C#CC#CCCC=O`, the LD50 in data set [1] is given as 4.9 mg kg-1 i.p. The IC50 in data set [2] was 2.22 µM.

Regarding `CCC[C@@H](O)/C=C/C=C/C=C/C#CC#CCCC(N)=O`, the LD50 in data set [1] turned out to be 1.1 mg kg-1 i.p. This compound also registered an IC50 in data set [2] of 1.56 µM.

Compound `CCC[C@H](/C=C/C=C/C=C/C#CC#CCCCO)OC(C)=O` came in with an LD50 in data set [1] of 2.8 mg kg-1 i.p. The IC50 in data set [2] is > 10 µM.

With `C=C[C@@H](O)C#CC#C[C@@H](O)/C=C\CCCCCCC` [FALCARINDIOL], the LD50 in data set [1] is recorded as > 200 mg kg-1 i.p. Further, the IC50 in data set [2] was > 10 µM.

In turn, `CCCCNC(=O)CCC#CC#C/C=C/C=C/C=C/[C@H](O)CCC` showed an LD50 in data set [1] of 4.9 mg kg-1 i.p. In data set [2], the IC50 is > 10 µM.

Turning to `CCC[C@@H](O)/C=C/C=C/C=C/C#CC#CCCCOC(C)=O`, the LD50 in data set [1] worked out at 1.9 mg kg-1 i.p. In addition, the IC50 in data set [2] is 1.1 µM.

Turning to `CCCCCCC/C=C\C(=O)C#CC#CCCCO`, the LD50 in data set [1] was > 26 mg kg-1 i.p. For the same compound, the IC50 in data set [2] was > 10 µM.

For `CCC[C@H](/C=C/C=C/C=C/C#CC#CCCCOC(C)=O)OC(C)=O`, in data set [1], the LD50 is listed as 15.7 mg kg-1 i.p. For the same compound, in data set [2], the IC50 is > 10 µM.

As to `CCCC#CC#C/C=C/C=C/[C@@H](O)CCCCC`, in data set [1], the LD50 is recorded as > 97.6 mg kg-1 i.p. Further, the IC50 in data set [2] is > 10 µM.

As to `CCC[C@H](/C=C/C=C/C=C/C#CC#CCCCOC)OC`, the LD50 in data set [1] is recorded as > 57.2 mg kg-1 i.p. The IC50 in data set [2] is > 10 µM.

On to `CCCC(O)/C=C/C=C/C=C/C#CC#CCCCO` (stereo not given), for which the LD50 in data set [1] turned out to be 38.6 mg kg-1 i.p. This compound also showed an IC50 in data set [2] of 2.01 µM.

In data set [1], `CCCC(=O)/C=C/C=C/C=C/C#CC#CCCCO` came in with an LD50 of 7.6 mg kg-1 i.p. Further, the half-maximal inhibitory concentration (IC50) in data set [2] turned out to be 3.05 µM.

On to `CCC[C@@H](O)/C=C/C=C/C=C/C#CC#CCCC(=O)OC`, for which, in data set [1], the LD50 is 1.6 mg kg-1 i.p. In data set [2], this compound displayed an IC50 of 0.42 µM.

For the compound `CCCCC[C@H](O)/C=C/C=C/C#CC#CCCCO`, the LD50 in data set [1] is recorded as 9.5 mg kg-1 i.p. For the same compound, the IC50 in data set [2] was 1.15 µM.

As to `CCCCCC(=O)/C=C/C=C/C#CC#CCCCO`, the LD50 in data set [1] is recorded as > 25.8 mg kg-1 i.p. The IC50 in data set [2] is > 10 µM.

On to `CCCCC[C@H](O)/C=C/C=C/C#CCCCO`, for which the LD50 in data set [1] is on record as > 70.8 mg kg-1 i.p. Also, in data set [2], the IC50 was > 10 µM.

Take `CCC[C@@H](O)/C=C/C=C/C=C/C#CC#CCCCO` [CICUTOXIN]: the LD50 in data set [1] amounted to 2.8 mg kg-1 i.p. In data set [2], this compound displayed an IC50 of 0.54 µM.

For the compound `C=C(C)[C@@H]1[C@H]2OC(=O)[C@@H]1[C@]1(O)C[C@H]3OC34C(=O)O[C@H]2[C@@]41C.CC(C)(O)[C@@H]1[C@H]2OC(=O)[C@@H]1[C@]1(O)C[C@H]3OC34C(=O)O[C@H]2[C@@]41C` (stereo not given in full) [PICROTOXIN], in data set [2], the IC50 was 1.31 µM. This counts as single-digit micromolar.

Turning to `CCCCCCC/C=C\[C@H](O)C#CC#CCCCO`, in data set [1], the LD50 is on record as > 393 mg kg-1 i.p. This compound displayed an IC50 in data set [2] of 6.01 µM.

In data set [1], `CCC[C@@H](O)/C=C/C=C/C=C/C#CC#CCCC(=O)O` came in with an LD50 of 0.76 mg kg-1 i.p. In data set [2], this compound came in with an IC50 of 0.3 µM.

For the origin of these results see ChEMBL document CHEMBL1133527, “Exploring the structural basis of neurotoxicity in C(17)-polyacetylenes isolated from water hemlock” (J Med Chem, 2000).
